The source made the active and inactive calls.
Columns and labels:
Assay type in all cases: protein-complex assay
[1] = molecular target: T1, MexXY/OprM (Pseudomonas aeruginosa (strain ATCC 15692 / DSM 22644 / CIP 104116 / JCM14847 / LMG 12228 / 1C / PRS 101 / PAO1)) (UniProt Q51487+Q9ZNG9+Q9ZNG8); assay: Inhibition of MexXY/OPRM in Pseudomonas aeruginosa C25 assessed as reduction in bacterial resistance to tobramycin by measuring tobramycin MIC at 80 ug/ml incubated for 24 to 48 hrs by broth microdilution method (reference value: 16 ug/ml)
[2] = molecular target: T1, MexXY/OprM (Pseudomonas aeruginosa (strain ATCC 15692 / DSM 22644 / CIP 104116 / JCM14847 / LMG 12228 / 1C / PRS 101 / PAO1)); assay: Inhibition of MexXY/OPRM in Pseudomonas aeruginosa C30 assessed as reduction in bacterial resistance to tobramycin by measuring tobramycin MIC at 80 ug/ml incubated for 24 to 48 hrs by broth microdilution method (reference value: 8 ug/ml)
[3] = molecular target: T1, MexXY/OprM (Pseudomonas aeruginosa (strain ATCC 15692 / DSM 22644 / CIP 104116 / JCM14847 / LMG 12228 / 1C / PRS 101 / PAO1)); assay: Inhibition of MexXY/OPRM in Pseudomonas aeruginosa C31 assessed as reduction in bacterial resistance to tobramycin by measuring tobramycin MIC at 80 ug/ml incubated for 24 to 48 hrs by broth microdilution method (reference value: 8 ug/ml)
[4] = molecular target: T1, MexXY/OprM (Pseudomonas aeruginosa (strain ATCC 15692 / DSM 22644 / CIP 104116 / JCM14847 / LMG 12228 / 1C / PRS 101 / PAO1)); assay: Inhibition of MexXY/OPRM in Pseudomonas aeruginosa C54 assessed as reduction in bacterial resistance to tobramycin by measuring tobramycin MIC at 80 ug/ml incubated for 24 to 48 hrs by broth microdilution method (reference value: 32 ug/ml)
[5] = molecular target: T1, MexXY/OprM (Pseudomonas aeruginosa (strain ATCC 15692 / DSM 22644 / CIP 104116 / JCM14847 / LMG 12228 / 1C / PRS 101 / PAO1)); assay: Inhibition of MexXY/OPRM in Pseudomonas aeruginosa C59 assessed as reduction in bacterial resistance to tobramycin by measuring tobramycin MIC at 80 ug/ml incubated for 24 to 48 hrs by broth microdilution method (reference value: 64 ug/ml)
[6] = molecular target: T1, MexXY/OprM (Pseudomonas aeruginosa (strain ATCC 15692 / DSM 22644 / CIP 104116 / JCM14847 / LMG 12228 / 1C / PRS 101 / PAO1)); assay: Inhibition of MexXY/OPRM in Pseudomonas aeruginosa C60 assessed as reduction in bacterial resistance to tobramycin by measuring tobramycin MIC at 80 ug/ml incubated for 24 to 48 hrs by broth microdilution method (reference value: >128 ug/ml)
[7] = molecular target: T1, MexXY/OprM (Pseudomonas aeruginosa (strain ATCC 15692 / DSM 22644 / CIP 104116 / JCM14847 / LMG 12228 / 1C / PRS 101 / PAO1)); assay: Inhibition of MexXY/OPRM in Pseudomonas aeruginosa C70 assessed as reduction in bacterial resistance to tobramycin by measuring tobramycin MIC at 80 ug/ml incubated for 24 to 48 hrs by broth microdilution method (reference value: 32 ug/ml)
[8] = molecular target: T1, MexXY/OprM (Pseudomonas aeruginosa (strain ATCC 15692 / DSM 22644 / CIP 104116 / JCM14847 / LMG 12228 / 1C / PRS 101 / PAO1)); assay: Inhibition of MexXY/OPRM in Pseudomonas aeruginosa C73 assessed as reduction in bacterial resistance to tobramycin by measuring tobramycin MIC at 80 ug/ml incubated for 24 to 48 hrs by broth microdilution method (reference value: 128 ug/ml)
[9] = molecular target: T1, MexXY/OprM (Pseudomonas aeruginosa (strain ATCC 15692 / DSM 22644 / CIP 104116 / JCM14847 / LMG 12228 / 1C / PRS 101 / PAO1)); assay: Inhibition of MexXY/OPRM in Pseudomonas aeruginosa C76 assessed as reduction in bacterial resistance to tobramycin by measuring tobramycin MIC at 80 ug/ml incubated for 24 to 48 hrs by broth microdilution method (reference value: 32 ug/ml)
[10] = molecular target: T1, MexXY/OprM (Pseudomonas aeruginosa (strain ATCC 15692 / DSM 22644 / CIP 104116 / JCM14847 / LMG 12228 / 1C / PRS 101 / PAO1)); assay: Inhibition of MexXY/OPRM in Pseudomonas aeruginosa C83 assessed as reduction in bacterial resistance to tobramycin by measuring tobramycin MIC at 80 ug/ml incubated for 24 to 48 hrs by broth microdilution method (reference value: 128 ug/ml)
[11] = molecular target: T1, MexXY/OprM (Pseudomonas aeruginosa (strain ATCC 15692 / DSM 22644 / CIP 104116 / JCM14847 / LMG 12228 / 1C / PRS 101 / PAO1)); assay: Inhibition of MexXY/OPRM in Pseudomonas aeruginosa C98 assessed as reduction in bacterial resistance to tobramycin by measuring tobramycin MIC at 80 ug/ml incubated for 24 to 48 hrs by broth microdilution method (reference value: 64 ug/ml)
How it was run: (§1)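 Broth microdilution per CLSI, with P. aeruginosa ATCC 27853 as reference strain, in 2-fold dilution series. Plates were incubated at 37°C and read for visible growth at 24 and 48 h. Berberine stock was in 50% DMSO/50% methanol, with final DMSO kept near 1%. Berberine was tested at 10–320 µg/ml, alone or at a fixed level with serial tobramycin.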

[12] = molecular target: T1, MexXY/OprM (Pseudomonas aeruginosa (strain ATCC 15692 / DSM 22644 / CIP 104116 / JCM14847 / LMG 12228 / 1C / PRS 101 / PAO1)); assay: Inhibition of MexXY/OPRM in Pseudomonas aeruginosa C67 assessed as reduction in bacterial resistance to tobramycin by measuring tobramycin MIC at 80 ug/ml incubated for 24 to 48 hrs by broth microdilution method (reference value: 16 ug/ml)
[13] = molecular target: T1, MexXY/OprM (Pseudomonas aeruginosa (strain ATCC 15692 / DSM 22644 / CIP 104116 / JCM14847 / LMG 12228 / 1C / PRS 101 / PAO1)); assay: Inhibition of MexXY/OPRM in Pseudomonas aeruginosa C9 assessed as bacterial growth up to 320 ug/ml incubated for 24 to 48 hrs by broth microdilution method; how it was run: as §1
[14] = molecular target: T1, MexXY/OprM (Pseudomonas aeruginosa (strain ATCC 15692 / DSM 22644 / CIP 104116 / JCM14847 / LMG 12228 / 1C / PRS 101 / PAO1)); assay: Inhibition of MexXY/OPRM in Pseudomonas aeruginosa C15 assessed as bacterial growth up to 320 ug/ml incubated for 24 to 48 hrs by broth microdilution method
How it was run: (§2)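 Broth microdilution following CLSI guidelines, with P. aeruginosa ATCC 27853 as reference strain. Berberine was tested at 2-fold concentrations from 10 to 320 µg/ml, dissolved in 50% DMSO/50% methanol, with the top concentration set to keep final DMSO close to 1%. Plates were incubated at 37°C and read for visible growth at 24 and 48 h.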

[15] = molecular target: T1, MexXY/OprM (Pseudomonas aeruginosa (strain ATCC 15692 / DSM 22644 / CIP 104116 / JCM14847 / LMG 12228 / 1C / PRS 101 / PAO1)); assay: Inhibition of MexXY/OPRM in Pseudomonas aeruginosa C31 assessed as bacterial growth up to 320 ug/ml incubated for 24 to 48 hrs by broth microdilution method; how it was run: as §2
[16] = molecular target: T1, MexXY/OprM (Pseudomonas aeruginosa (strain ATCC 15692 / DSM 22644 / CIP 104116 / JCM14847 / LMG 12228 / 1C / PRS 101 / PAO1)); assay: Inhibition of MexXY/OPRM in Pseudomonas aeruginosa C51 assessed as bacterial growth up to 320 ug/ml incubated for 24 to 48 hrs by broth microdilution method; how it was run: as §2
[17] = molecular target: T1, MexXY/OprM (Pseudomonas aeruginosa (strain ATCC 15692 / DSM 22644 / CIP 104116 / JCM14847 / LMG 12228 / 1C / PRS 101 / PAO1)); assay: Inhibition of MexXY/OPRM in Pseudomonas aeruginosa C73 assessed as bacterial growth up to 320 ug/ml incubated for 24 to 48 hrs by broth microdilution method; how it was run: as §2
[18] = molecular target: T1, MexXY/OprM (Pseudomonas aeruginosa (strain ATCC 15692 / DSM 22644 / CIP 104116 / JCM14847 / LMG 12228 / 1C / PRS 101 / PAO1)); assay: Inhibition of MexXY/OPRM in Pseudomonas aeruginosa C84 assessed as bacterial growth up to 320 ug/ml incubated for 24 to 48 hrs by broth microdilution method; how it was run: as §1
[19] = molecular target: T1, MexXY/OprM (Pseudomonas aeruginosa (strain ATCC 15692 / DSM 22644 / CIP 104116 / JCM14847 / LMG 12228 / 1C / PRS 101 / PAO1)); assay: Inhibition of MexXY/OPRM in Pseudomonas aeruginosa C104 assessed as bacterial growth up to 320 ug/ml incubated for 24 to 48 hrs by broth microdilution method; how it was run: as §2
[20] = molecular target: T1, MexXY/OprM (Pseudomonas aeruginosa (strain ATCC 15692 / DSM 22644 / CIP 104116 / JCM14847 / LMG 12228 / 1C / PRS 101 / PAO1)); assay: Inhibition of MexXY/OPRM in Pseudomonas aeruginosa C60 assessed as reduction in bacterial resistance to tobramycin by measuring fold reduction in tobramycin MIC at 80 ug/ml incubated for 24 to 48 hrs by broth microdilution method
[21] = molecular target: T1, MexXY/OprM (Pseudomonas aeruginosa (strain ATCC 15692 / DSM 22644 / CIP 104116 / JCM14847 / LMG 12228 / 1C / PRS 101 / PAO1)); assay: Inhibition of MexXY/OPRM in Pseudomonas aeruginosa C89 assessed as reduction in bacterial resistance to tobramycin by measuring fold reduction in tobramycin MIC at 80 ug/ml incubated for 24 to 48 hrs by broth microdilution method
How it was run: (§3)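 Tobramycin MIC by CLSI broth microdilution at 37°C, read at 24 and 48 h, with and without a fixed berberine concentration selected from checkerboard assays. Berberine stock was in 50% DMSO/50% methanol, final DMSO about 1%. A 2-fold decrease in tobramycin MIC was scored as synergy.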

[22] = molecular target: T1, MexXY/OprM (Pseudomonas aeruginosa (strain ATCC 15692 / DSM 22644 / CIP 104116 / JCM14847 / LMG 12228 / 1C / PRS 101 / PAO1)); assay: Inhibition of MexXY/OPRM in Pseudomonas aeruginosa C95 assessed as reduction in bacterial resistance to tobramycin by measuring fold reduction in tobramycin MIC at 80 ug/ml incubated for 24 to 48 hrs by broth microdilution method; how it was run: as §3
[23] = molecular target: T1, MexXY/OprM (Pseudomonas aeruginosa (strain ATCC 15692 / DSM 22644 / CIP 104116 / JCM14847 / LMG 12228 / 1C / PRS 101 / PAO1)); assay: Inhibition of MexXY/OPRM in Pseudomonas aeruginosa AR48 assessed as reduction in bacterial resistance to tobramycin by measuring fold reduction in tobramycin MIC at 80 ug/ml incubated for 24 to 48 hrs by broth microdilution method

COc1ccc2cc3[n+](cc2c1OC)CCc1cc2c(cc1-3)OCO2 [BERBERINE]
64 µg/mL: MIC [6] | MIC [8]
inactive: inhibition [13] | inhibition [14] | inhibition [15] | inhibition [16] | inhibition [17] | inhibition [18] | inhibition [19]
> 2: fold change (FC) [20] | fold change (FC) [21] | fold change (FC) [22] | fold change (FC) [23]
32 µg/mL: MIC [5] | MIC [10] | MIC [11]
8 µg/mL: MIC [2] | MIC [3] | MIC [7]
1 µg/mL: MIC [1]
16 µg/mL: MIC [4] | MIC [9] | MIC [12]
